Measurements taken from PMC3149718 (Molecular and cellular biochemistry, 2011).
Positions count from the first letter of the chain named.

Assays:
[1] = biological target: T1, 89-residue L-CPTI C-terminal peptide, W391A mutant (Rattus norvegicus, UniProt P32198, W391A); test: Direct binding of fluorescent cis-parinaroyl-CoA
T1 sequence (P32198 381-469 W391A): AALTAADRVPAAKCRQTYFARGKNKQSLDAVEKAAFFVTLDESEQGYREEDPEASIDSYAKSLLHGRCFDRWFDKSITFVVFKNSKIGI

[2] = biological target: T2, 89-residue L-CPTI C-terminal peptide, W452A mutant (Rattus norvegicus, UniProt P32198, W452A); test: Direct binding of fluorescent cis-parinaroyl-CoA
T2 sequence (P32198 381-469 W452A): T1 sequence (P32198 381-469 W391A) with A11W, W72A

[3] = biological target: T3, 89-residue L-CPTI C-terminal peptide, wild-type (WT) (Rattus norvegicus, UniProt P32198); test: FRET from CPTI aromatic amino acids to bound cis-parinaroyl-CoA; type: binding
T3 sequence (P32198 381-469): T1 sequence (P32198 381-469 W391A) with A11W
Procedure, shortened: (§1)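 Peptide (0.1 µM in PBS, pH 7.4) was titrated with cis-parinaroyl-CoA at 24°C (0–1000 nM in methods; 0–250 nM in legend), with excitation at 280 nm and a 300–450 nm scan. Spectra were background-corrected and each averaged from 5 replicates. […] Distance was obtained by the Förster equation. Values are mean ± SE, n=5.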

[4] = biological target: T1, 89-residue L-CPTI C-terminal peptide, W391A mutant; test: as above; type: binding
Procedure, shortened: as §1

[5] = biological target: T2, 89-residue L-CPTI C-terminal peptide, W452A mutant; test: as above; type: binding
Procedure, shortened: as §1

[6] = biological target: T3, 89-residue L-CPTI C-terminal peptide, wild-type (WT); test: Displacement of bound cis-parinaroyl-CoA by palmitoyl-CoA; type: binding; conditions: palmitoyl-CoA 0–150nM
Procedure, shortened: (§2)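 Purified 89-residue peptide (0.1 µM in PBS, pH 7.4) was preincubated with 50 nM cis-parinaroyl-CoA for 5 min at 24°C. It was then titrated with palmitoyl-CoA (0–150 nM stated for WT). Excitation was 310 nm and emission was read at 426 nm. Displacement was taken from the fall in fluorescence and plotted as percent change, and Ki was then calculated.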

[7] = biological target: T1, 89-residue L-CPTI C-terminal peptide, W391A mutant; test: as above; type: binding; conditions: mutant peptides (W391A), range given for both mutants
Procedure, shortened: as §2

[8] = biological target: T2, 89-residue L-CPTI C-terminal peptide, W452A mutant; test: as above; type: binding; conditions: mutant peptides (W452A), range given for both mutants
Procedure, shortened: as §2

[9] = biological target: T1, 89-residue L-CPTI C-terminal peptide, W391A mutant; test: Quenching of intrinsic aromatic amino acid fluorescence by palmitoyl-CoA; type: binding; conditions: read-out: Quenching Kd, quenching of aromatic amino acid fluorescence of 0.1 µM W391A peptide
[10] = biological target: T2, 89-residue L-CPTI C-terminal peptide, W452A mutant; test: as above; type: binding; conditions: read-out: Quenching Kd, quenching of aromatic amino acid fluorescence of 0.1 µM W452A peptide

Row | binding affinity weaker than WT ([1]; mutant (W391A) versus WT, range given for both mutants) | Kd ([1]; read-out: Cpn-CoA Kd, W391A peptide 0.1 µM, PBS pH 7.4, 24°C, direct fluorescence) [nM] | binding affinity weaker than WT ([2]; mutant (W452A) versus WT, range given for both mutants) | Kd ([2]; read-out: Cpn-CoA Kd, W452A peptide 0.1 µM, PBS pH 7.4, 24°C, direct fluorescence) [nM] | intermolecular distance determined from the increased acceptor fluorescence ([3]; CPTI WT, acceptor (cis-parinaroyl-CoA) fluorescence) [Å] | Donor Emission R (intermolecular distance) ([3]; from donor (CPTI WT) quenching, Förster equation) [Å] | Kd ([3]; read-out: Donor Emission Kd, from decrease in donor (CPTI WT) fluorescence) [nM] | Donor Emission R (intermolecular distance) ([4]; from donor (W391A) quenching) [Å] | Kd ([4]; read-out: Donor Emission Kd, from decrease in donor (W391A) fluorescence) [nM] | Donor Emission R (intermolecular distance) ([5]; from donor (W452A) quenching) [Å] | Kd ([5]; read-out: Donor Emission Kd, from decrease in donor (W452A) fluorescence) [nM] | displacement of cis-parinaroyl-CoA [6] | cis-parinaroyl-CoA displacement [7] | cis-parinaroyl-CoA displacement [8] | Kd [9] [nM] | Kd [10] [nM] | Structure (SMILES)
1 | 5–7 fold | 52 ± 8 | 5–7 fold | 67 ± 10 | 38±1 | 28 ± 1 | 35 ± 10 | 23.9 ± 0.6 | 88 ± 9 | 24.3 ± 0.6 | 51 ± 5 | – | – | – | – | – | CC/C=C/C=C\C=C/C=C/CCCCCCCC(=O)SCCNC(=O)CCNC(=O)[C@H](O)C(C)(C)COP(=O)(O)OP(=O)(O)OC[C@H]1O[C@@H](n2cnc3c(N)ncnc32)[C@H](O)[C@@H]1OP(=O)(O)O (relative stereo) [cis-parinaroyl-CoA]
2 | – | – | – | – | – | – | – | – | – | – | – | approximately 70% | 50–60% | 50–60% | 9 ± 1 | 16 ± 2 | CCCCCCCCCCCCCCCC(=O)SCCNC(=O)CCNC(=O)[C@H](O)C(C)(C)COP(=O)(O)OP(=O)(O)OC[C@H]1O[C@@H](n2cnc3c(N)ncnc32)[C@H](O)[C@@H]1OP(=O)(O)O [palmitoyl-CoA]
